{"source": "ChEMBL document CHEMBL3352331", "about": "“Anti-respiratory syncytial virus prenylated dihydroquinolone derivatives from the gorgonian-derived fungus Aspergillus sp. XS-20090B15” (J Nat Prod, 2014)", "key": {"[1]": {"tested_on": "Respiratory syncytial virus", "assay": "Antiviral activity against Respiratory syncytial virus infected in human Hep2 cells assessed as inhibition of virus-induced cytopathic effect after 72 hrs by XTT assay", "format": "functional, organism-based", "settings": "HEp-2, 72 h", "method_in_brief": "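RSV-induced cytopathic effect inhibition in Hep-2 (human laryngeal carcinoma) cells, run by an established CPE-inhibition procedure. Ribavirin served as the positive control. Values are the mean of three replicate determinations.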"}, "[2]": {"assay": "Cytotoxicity against human Hep2 cells after 48 hrs", "format": "cell-based, HEp-2", "settings": "read-out: TC50"}, "[3]": {"assay": "Therapeutic index, ratio of TC50 for human Hep2 cells to IC50 for Respiratory syncytial virus", "format": "cell-based, HEp-2", "settings": "read-out: TI"}}, "note": "pIC50: −log10 of the molar value.", "data": [{"smiles": "CO[C@@H]1C(=O)Nc2ccc(/C=C/[C@]3(C)CCC(=O)[C@H](C)C3)c(O)c2[C@@]1(O)c1ccccc1", "values": [{"measurement": "pIC50", "setting": "[1]", "value": 5.18}, {"measurement": "CC50 at 48 h", "setting": "[2]", "value": 27, "unit": "µM"}, {"measurement": "selectivity ratio", "setting": "[3]", "value": 4}]}, {"smiles": "CO[C@@H]1C(=O)Nc2ccc(/C=C/[C@]3(C)CCC(=O)[C@@H](C)C3)c(O)c2[C@@]1(O)c1ccccc1", "note": "[AFLAQUINOLONE A]", "values": [{"measurement": "pIC50", "setting": "[1]", "value": "< 4.30"}]}, {"smiles": "CN[C@H](C(=O)O[C@@H]1CC[C@@](C)(/C=C/c2ccc3c(c2O)[C@@](O)(c2ccccc2)[C@H](OC)C(=O)N3)C[C@@H]1C)C(C)C", "values": [{"measurement": "pIC50", "setting": "[1]", "value": "< 4.30"}]}, {"smiles": "CN[C@H](C(=O)O[C@@H]1CC[C@@](C)(/C=C/c2ccc3c(c2O)[C@@](O)(c2ccccc2)[C@H](OC)C(=O)N3)C[C@H]1C)C(C)C", "values": [{"measurement": "pIC50", "setting": "[1]", "value": 7.38}, {"measurement": "CC50 at 48 h", "setting": "[2]", "value": 22, "unit": "µM"}, {"measurement": "selectivity ratio", "setting": "[3]", "value": 520}]}, {"smiles": "NC(=O)c1ncn([C@@H]2O[C@H](CO)[C@@H](O)[C@H]2O)n1", "note": "[RIBAVIRIN]", "values": [{"measurement": "pIC50", "setting": "[1]", "value": 4.70}, {"measurement": "CC50 at 48 h", "setting": "[2]", "value": "> 3000", "unit": "µM"}, {"measurement": "selectivity ratio", "setting": "[3]", "value": "> 150"}]}]}
